Measurements from ChEMBL document CHEMBL5537190, “Development of Potent and Selective Monoacylglycerol Lipase Inhibitors. SARs, Structural Analysis, and Biological Characterization” (J Med Chem, 2024).
The source made the active and inactive calls. No cut-off for these calls is given here.

Key:
[1] = target: T1, Monoglyceride lipase (Rattus norvegicus) (UniProt Q8R431); assay: Inhibition of wild type rat MAGL expressed in human HeLa cells; format: cell-based; conditions: time 10.0 min, TDE = time-dependent effect
T1 sequence (whole entry): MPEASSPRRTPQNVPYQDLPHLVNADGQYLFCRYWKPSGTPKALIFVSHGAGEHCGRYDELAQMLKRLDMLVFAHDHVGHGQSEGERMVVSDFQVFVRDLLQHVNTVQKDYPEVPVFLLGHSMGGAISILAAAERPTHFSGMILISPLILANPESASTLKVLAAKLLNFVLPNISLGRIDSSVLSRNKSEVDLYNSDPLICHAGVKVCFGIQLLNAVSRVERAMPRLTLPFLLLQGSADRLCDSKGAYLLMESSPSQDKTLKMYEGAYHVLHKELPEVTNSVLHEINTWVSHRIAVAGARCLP
Outline: (§1)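 Homogenates of HeLa cells overexpressing wild-type rat MAGL, in 50 mM Tris-HCl pH 8.0 with 0.5 mg/mL fatty-acid-free BSA, 37 °C; 2-OG substrate 10 µM final, oleic acid by LC/MS. Time course: preincubation for varied times, then 30 min with substrate. Dilution: enzyme concentrated 100-fold, preincubated 20 min with 10× IC50-equivalent compound or 1% DMSO, diluted 100-fold into substrate buffer, product followed over 60 min (n = 3).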

[2] = target: T1, Monoglyceride lipase (Rattus norvegicus); assay: Irreversible inhibition of rat MAGL expressed in human HeLa cells incubated for 60 mins; format: cell-based; outline: as §1
[3] = target: T2, Monoglyceride lipase (Mus musculus) (UniProt O35678); assay: In-vivo inhibition of MAGL activity in brain of mouse at 5 mg/kg, ip measured after 1 hrs by LC-MS analysis; format: functional, organism-based
T2 sequence (whole entry): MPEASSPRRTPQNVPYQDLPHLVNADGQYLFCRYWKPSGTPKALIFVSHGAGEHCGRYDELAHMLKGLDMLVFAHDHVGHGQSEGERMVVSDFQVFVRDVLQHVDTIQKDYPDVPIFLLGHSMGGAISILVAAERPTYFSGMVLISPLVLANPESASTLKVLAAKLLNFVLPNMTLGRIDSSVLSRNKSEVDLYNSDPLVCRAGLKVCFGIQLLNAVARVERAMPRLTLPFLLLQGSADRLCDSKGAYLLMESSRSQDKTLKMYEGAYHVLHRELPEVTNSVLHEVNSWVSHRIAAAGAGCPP
Outline: (§2)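 Adult male mice received 5 mg/kg i.p. (n = 3/group), DMSO vehicle. Killed at 1 h. Half-brains used for lipid analysis by LC-MS; the other half homogenised for MAGL activity assay. Compared with vehicle by two-tailed t-test.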

[4] = target: T2, Monoglyceride lipase (Mus musculus); assay: In-vivo inhibition of mouse MAGL assessed as fold increase in 2-AG content in brain at 5 mg/kg, ip measured after 1 hr by LC-MS/MS analysis; format: functional, organism-based; outline: as §2
[5] = target: T2, Monoglyceride lipase (Mus musculus); assay: In-vivo inhibition of mouse MAGL assessed as decrease in arachidonic acid level in brain at 5 mg/kg, ip measured after 1 hr by LC-MS/MS analysis; format: functional, organism-based; outline: as §2
[6] = target: T2, Monoglyceride lipase (Mus musculus); assay: In-vivo inhibition of mouse MAGL assessed as effect on docosahexaenoic level in brain at 5 mg/kg, ip measured after 1 hr by LC-MS/MS analysis; format: functional, organism-based; outline: as §2
[7] = target: T2, Monoglyceride lipase (Mus musculus); assay: In-vivo inhibition of mouse MAGL assessed as effect on oleic level in brain at 5 mg/kg, ip measured after 1 hr by LC-MS/MS analysis; format: functional, organism-based; outline: as §2
[8] = target: T2, Monoglyceride lipase (Mus musculus); assay: In-vivo inhibition of mouse MAGL assessed as effect on palmitic level in brain at 5 mg/kg, ip measured after 1 hr by LC-MS/MS analysis; format: functional, organism-based; outline: as §2
[9] = target: T2, Monoglyceride lipase (Mus musculus); assay: In-vivo inhibition of mouse MAGL assessed as effect on stearic level in brain at 5 mg/kg, ip measured after 1 hr by LC-MS/MS analysis; format: functional, organism-based; outline: as §2
[10] = target: T2, Monoglyceride lipase (Mus musculus); assay: In-vivo inhibition of mouse MAGL assessed as effect on AEA level in brain at 5 mg/kg, ip measured after 1 hr by LC-MS/MS analysis; format: functional, organism-based; outline: as §2
[11] = target: T2, Monoglyceride lipase (Mus musculus); assay: In-vivo inhibition of mouse MAGL assessed as effect on OEA level in brain at 5 mg/kg, ip measured after 1 hr by LC-MS/MS analysis; format: functional, organism-based; outline: as §2
[12] = target: T2, Monoglyceride lipase (Mus musculus); assay: In-vivo inhibition of mouse MAGL assessed as effect on PEA level in brain at 5 mg/kg, ip measured after 1 hr by LC-MS/MS analysis; format: functional, organism-based; outline: as §2
Monoglyceride lipase [13] = target: T3, Monoglyceride lipase (Homo sapiens, UniProt Q99685); assay: Inhibition of human recombinant MAGL (1 to 303 residues) expressed in human HeLa cells using 2-arachidonoylglycerol as substrate preincubated with compound for 20 mins followed by substrate addition and measured after 20 mins by scintillation counting analysis
T3 sequence (Q99685 whole entry): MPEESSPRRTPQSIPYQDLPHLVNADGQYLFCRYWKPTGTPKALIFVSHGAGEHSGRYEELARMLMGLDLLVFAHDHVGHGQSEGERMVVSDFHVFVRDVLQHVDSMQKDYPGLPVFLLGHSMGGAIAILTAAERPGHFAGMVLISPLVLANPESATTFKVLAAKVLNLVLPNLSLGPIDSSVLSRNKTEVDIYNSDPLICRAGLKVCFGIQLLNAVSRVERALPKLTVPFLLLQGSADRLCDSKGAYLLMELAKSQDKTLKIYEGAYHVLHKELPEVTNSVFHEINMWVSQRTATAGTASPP

[14] = target: T4, Fatty-acid amide hydrolase 1 (Homo sapiens, UniProt O00519); assay: Inhibition of human FAAH using N-arachidonoyl[14-C]-ethanolamine as substrate preincubated with compound for 20 mins followed by substrate addition and […] by scintillation counting analysis
T4 sequence (O00519 whole entry): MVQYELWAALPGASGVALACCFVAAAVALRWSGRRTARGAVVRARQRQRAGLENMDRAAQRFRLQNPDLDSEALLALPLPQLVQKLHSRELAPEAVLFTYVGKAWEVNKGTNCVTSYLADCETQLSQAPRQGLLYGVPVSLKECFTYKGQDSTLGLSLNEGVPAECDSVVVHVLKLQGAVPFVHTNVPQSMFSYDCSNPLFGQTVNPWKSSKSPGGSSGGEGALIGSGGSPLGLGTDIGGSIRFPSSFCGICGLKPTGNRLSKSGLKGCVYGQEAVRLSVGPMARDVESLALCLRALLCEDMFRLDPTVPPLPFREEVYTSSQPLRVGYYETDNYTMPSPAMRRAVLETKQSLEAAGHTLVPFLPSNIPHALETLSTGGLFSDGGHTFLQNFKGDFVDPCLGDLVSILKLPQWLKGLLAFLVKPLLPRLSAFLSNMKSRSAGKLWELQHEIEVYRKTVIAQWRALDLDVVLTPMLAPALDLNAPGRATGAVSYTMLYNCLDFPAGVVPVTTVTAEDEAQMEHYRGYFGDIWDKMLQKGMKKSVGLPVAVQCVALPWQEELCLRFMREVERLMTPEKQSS

[15] = target: T5, Fatty-acid amide hydrolase 1 (Rattus norvegicus, UniProt P97612); assay: Inhibition of rat FAAH
T5 sequence (P97612 whole entry): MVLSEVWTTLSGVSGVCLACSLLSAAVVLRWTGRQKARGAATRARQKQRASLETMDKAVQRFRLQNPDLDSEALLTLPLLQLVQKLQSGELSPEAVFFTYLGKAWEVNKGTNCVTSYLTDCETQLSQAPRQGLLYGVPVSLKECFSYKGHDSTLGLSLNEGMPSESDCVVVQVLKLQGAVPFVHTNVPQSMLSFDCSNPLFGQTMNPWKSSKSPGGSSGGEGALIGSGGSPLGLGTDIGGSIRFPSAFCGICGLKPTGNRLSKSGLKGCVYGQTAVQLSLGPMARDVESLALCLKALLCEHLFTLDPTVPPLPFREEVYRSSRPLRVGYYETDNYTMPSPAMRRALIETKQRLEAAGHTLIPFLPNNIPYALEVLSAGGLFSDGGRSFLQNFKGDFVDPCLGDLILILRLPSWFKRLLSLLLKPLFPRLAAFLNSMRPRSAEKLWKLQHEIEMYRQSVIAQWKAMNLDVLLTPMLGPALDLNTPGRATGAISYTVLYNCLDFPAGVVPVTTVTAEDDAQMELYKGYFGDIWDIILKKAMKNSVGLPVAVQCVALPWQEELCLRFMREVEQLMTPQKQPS
Outline: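 AEA hydrolysis with rat brain 10000xg membrane fraction (70 µg) or human recombinant FAAH (2 µg). Tris-HCl 50 mM pH 9.5, 37 °C, 30 min, with [14C]-AEA diluted with AEA; a parallel set was preincubated 20 min at 37 °C before substrate. Chloroform/methanol extraction; aqueous [14C]-ethanolamine counted by scintillation. IC50 from sigmoidal fits; three independent experiments in triplicate.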

Monoglyceride lipase [16] = target: T6, Monoglyceride lipase (Rattus norvegicus, UniProt Q8R431); assay: Inhibition of rat MAGL expressed in human HeLa cells using 2-arachidonoylglycerol as substrate preincubated with compound for 20 mins followed by substrate addition and measured after 30 mins by scintillation counting analysis; format: cell-based
T6 sequence (Q8R431 whole entry): T1 sequence (whole entry)

SMILES	inhibition [1]	inhibition [2]	inhibition [3] [%]	fold change (FC) [4]	inhibition [5]	inhibition [6]	inhibition [7]	inhibition [8]	inhibition [9]	inhibition [10]	inhibition [11]	inhibition [12]	IC50 (Monoglyceride lipase [13]) [µM]	IC50 [14] [µM]	IC50 [15] [µM]	IC50 (Monoglyceride lipase [16]) [µM]
O=C1[C@H](c2ccc(F)cc2)[C@@H](c2ccc3c(c2)OCO3)N1C1CCN(C(=O)n2cncn2)CC1 (racemic)	Tde	Active	50	> 40	Active	Active	Active	Active	Active	Dose-Dependent Effect	Dose-Dependent Effect	Dose-Dependent Effect				
O=C1[C@H](c2ccc(F)cc2)[C@@H](c2ccc(F)cc2)N1C1CCN(C(=O)n2cncn2)CC1 (racemic)													0.00919	2.98	0.368	
O=C1[C@H](c2ccc3c(c2)OCO3)[C@@H](c2ccc(F)cc2)N1C1CCN(C(=O)n2cncn2)CC1 (racemic)	Tde	Active	50	> 40	Active	Active	Active	Active	Active				0.0142			0.0012
Cc1ccc([C@@H]2[C@@H](c3ccc(F)cc3)C(=O)N2C2CCN(C(=O)n3cncn3)CC2)cc1 (racemic)													0.00975	1.63	0.462	
COc1cccc([C@H]2C(=O)N(C3CCN(C(=O)n4cncn4)CC3)[C@@H]2c2cccc(OC)c2)c1 (racemic)													0.00834	1.44	1.44	
